{"source": "ChEMBL document CHEMBL1250446", "about": "“Novel targets for Huntington's disease in an mTOR-independent autophagy pathway” (Nat Chem Biol, 2008)", "key": {"Mus musculus": {"organism": "Mus musculus", "assay": "Induction of autophagy in Atg deficient mouse […] expressing EGFP-HDQ74 at 1 uM after 48 hrs", "format": "functional"}, "SK-N-SH (Homo sapiens) [1]": {"test_system": "SK-N-SH (Homo sapiens)", "assay": "Induction of autophagy in human SK-N-SH cells assessed as increase in LC3-2 level at 3 uM after 24 hrs by immunoblotting analysis"}, "SK-N-MC [2]": {"test_system": "SK-N-MC", "assay": "Cytotoxicity against human SK-N-MC cells expressing EGFP-HDQ74 at 1 uM after 48 hrs", "format": "cell-based"}, "SK-N-MC [3]": {"test_system": "SK-N-MC", "assay": "Induction of autophagy in Atg positive human SK-N-MC cells expressing EGFP-HDQ74 at 1 uM after 48 hrs", "format": "functional, cell-based"}, "SK-N-SH (Homo sapiens) [4]": {"test_system": "SK-N-SH (Homo sapiens)", "assay": "Induction of autophagy in human SK-N-SH cells expressing EGFP-HDQ74 assessed as reduction in EGFP-HDQ74 aggregation at 1 uM after 48 hrs by densitometric analysis"}, "COS-7 [5]": {"test_system": "COS-7", "assay": "Induction of autophagy in african green monkey COS7 cells assessed as increase in LC-3-2 positive vesicles at 2.5 uM after 2 hrs by immunofluorescence analysis", "format": "functional, cell-based", "details": "Chlorocebus aethiops", "procedure,_shortened": "(§1)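 COS-7 cells treated 2 h, fixed in 4% paraformaldehyde, then immunostained with anti-LC3 and Alexa-conjugated secondary antibodies. LC3-positive vesicles imaged by confocal microscopy (63x oil lens) at room temperature.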"}, "COS-7 [6]": {"test_system": "COS-7", "assay": "Induction of autophagy in african green monkey COS7 cells expressing EGFP-HDQ74 assessed as EGFP-HDQ74 aggregation at 2.5 uM after 48 hrs", "format": "functional, cell-based", "details": "Chlorocebus aethiops", "procedure,_shortened": "(§2)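 COS-7 cells transfected with EGFP-HDQ74 (1.5 μg/well) for 4 h, then exposed for the last 24 h of a 48 h post-transfection period. ALLM (50 μM) was added 15 min before thapsigargin. Cells fixed in 4% PFA with DAPI mount; ~200 EGFP-positive cells per sample scored blinded for aggregates. Triplicate, at least twice; odds ratios.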"}, "COS-7 [7]": {"test_system": "COS-7", "assay": "Induction of autophagy in african green monkey COS7 cells assessed as increase in steady state LC-3 positive vesicles at 2.5 uM after 2 hrs by immunofluorescence analysis", "format": "functional, cell-based", "details": "Chlorocebus aethiops", "procedure,_shortened": "as §1"}, "COS-7 [8]": {"test_system": "COS-7", "assay": "Effect on mTOR-signaling in african green monkey COS7 cells assessed as phospho-S6K at 2.5 uM by immunoblotting analysis", "format": "cell-based", "details": "Chlorocebus aethiops", "procedure,_shortened": "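COS-7 cells exposed 24 h (0.2 μM rapamycin as positive control for mTOR inhibition); lysates immunoblotted for phospho-S6K, with densitometry of phospho-S6K relative to total S6K.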"}, "PC-12 [9]": {"test_system": "PC-12", "assay": "Induction of autophagy in rat stable inducible PC12 cells expressing A53T alpha-synuclein assessed as A53T alpha-synuclein clearance at 2.5 uM after 24 hrs by densitometric analysis", "format": "functional, cell-based", "procedure,_shortened": "(§3)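 Stable inducible PC12 line: A53T α-synuclein (HA-tagged) induced with 1 μg/ml doxycycline for 48 h, then switched off by doxycycline removal for 24 h during treatment. For ALLM (50 μM), 15 min pre-treatment. Anti-HA immunoblot, densitometry relative to actin; DMSO control.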"}, "COS-7 [10]": {"test_system": "COS-7", "assay": "Induction of autophagy in african green monkey COS7 cells expressing EGFP-HDQ74 assessed as EGFP-HDQ74 aggregation at 2.5 uM after 48 hrs in presence of 50 uM ALLM", "format": "functional, cell-based", "details": "Chlorocebus aethiops", "procedure,_shortened": "as §2"}, "PC-12 [11]": {"test_system": "PC-12", "assay": "Induction of autophagy in rat stable inducible PC12 cells expressing A53T alpha-synuclein assessed as A53T alpha-synuclein clearance at 2.5 uM after 24 hrs by densitometric analysis in presence of 50 uM ALLM", "format": "functional, cell-based", "procedure,_shortened": "as §3"}, "COS-7 [12]": {"test_system": "COS-7", "assay": "Induction of autophagy in african green monkey COS7 cells assessed as intracytosolic calcium concentration nu calpain activation assay", "format": "functional, cell-based", "details": "Chlorocebus aethiops"}, "COS-7 [13]": {"test_system": "COS-7", "assay": "Induction of autophagy in african green monkey COS7 cells assessed as increase in LC-3-2 positive vesicles at 2.5 uM after 2 hrs by immunofluorescence analysis n presence of 400 nM bafilomycin A1", "format": "functional, cell-based", "details": "Chlorocebus aethiops"}, "COS-7 [14]": {"test_system": "COS-7", "assay": "Induction of autophagy in african green monkey COS7 cells expressing EGFP-Atg5 assessed as increase in Atg5 level at 2.5 uM after 48 hrs by immunoblotting analysis", "format": "functional, cell-based", "details": "Chlorocebus aethiops", "procedure,_shortened": "(§4)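 COS-7 cells co-transfected 4 h with EGFP-Atg5 plus EGFP as transfection control (3:1 ratio), then treated. Atg5 level and cleavage assessed by immunoblotting.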"}, "COS-7 [15]": {"test_system": "COS-7", "assay": "Induction of autophagy in african green monkey COS7 cells expressing EGFP-Atg5 assessed as increase in Atg5 level at 10 uM after 48 hrs by immunoblotting analysis", "format": "functional, cell-based", "details": "Chlorocebus aethiops", "procedure,_shortened": "as §4"}, "COS-7 [16]": {"test_system": "COS-7", "assay": "Induction of autophagy in african green monkey COS7 cells expressing EGFP-HDQ74 assessed as huntingtin mutant aggregation at 10 uM after 48 hrs", "format": "functional, cell-based", "details": "Chlorocebus aethiops", "procedure,_shortened": "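COS-7 cells seeded at 1×10⁵/well for 24 h, then transfected with pEGFP-HDQ74 (1.5 μg/well) using LipofectAMINE for 4 h. Compound added, and cells fixed at 48 h and mounted in DAPI. About 200 EGFP-positive cells per sample were scored for presence of aggregates by a blinded observer. Triplicate, at least twice.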"}, "COS-7 [17]": {"test_system": "COS-7", "assay": "Induction of autophagy in african green monkey COS7 cells expressing PLC-epsilon assessed as calpain activation at 2.5 uM after 30 mins by immunoblotting analysis", "format": "functional, cell-based", "details": "Chlorocebus aethiops", "procedure,_shortened": "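Calpain activation in COS-7 after 30 min exposure, alongside 2.5 μM thapsigargin where applied; immunoblot of the active calpain small subunit.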"}, "Danio rerio [18]": {"organism": "Danio rerio", "assay": "Protection of neurodegeneration in zebrafish Huntington's disease model expressing EGFP-tagged huntingtin exon with EGFP-HDQ71 in rod photoreceptor assessed as loss of rhodopsin expression at 3 uM"}, "Danio rerio [19]": {"organism": "Danio rerio", "assay": "Protection of neurodegeneration in zebrafish Huntington's disease model expressing EGFP-tagged huntingtin exon with EGFP-HDQ71 in rod photoreceptor assessed as decrease in […] aggregation at 3 uM"}, "SK-N-MC [20]": {"test_system": "SK-N-MC", "assay": "Induction of autophagy in human SK-N-MC cells expressing EGFP-HDQ74 and endogenously I1R/alpha2 AR assessed as decrease in EGFP-HDQ74 aggregation at 1 uM after 24 hrs by densitometric analysis", "format": "functional, cell-based"}, "SK-N-MC [21]": {"test_system": "SK-N-MC", "assay": "Induction of autophagy in human SK-N-MC cells expressing A53T alpha-synuclein and endogenously I1R/alpha2 AR assessed as increase in A53T alpha-synuclein clearance at 1 uM after 24 hrs by densitometric analysis", "format": "functional, cell-based"}, "PC-12 [22]": {"test_system": "PC-12", "assay": "Induction of autophagy in rat stable inducible PC12 cells assessed as increase in LC3-2 level after 24 hrs by immunoblotting analysis", "format": "functional, cell-based", "procedure,_shortened": "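Endogenous LC3-II in PC12 cells after 24 h exposure; immunoblot densitometry relative to actin.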"}, "PC-12 [23]": {"test_system": "PC-12", "assay": "Induction of autophagy in rat stable inducible PC12 cells expressing EGFP-HDQ74 and endogenously I1R assessed as decrease in EGFP-HDQ74 aggregation at 1 uM after 24 hrs by densitometric analysis", "format": "functional, cell-based"}, "PC-12 [24]": {"test_system": "PC-12", "assay": "Induction of autophagy in rat stable inducible PC12 cells expressing A53T alpha-synuclein and endogenously I1R assessed as increase in A53T alpha-synuclein clearance at 1 uM after 24 hrs by densitometric analysis", "format": "functional, cell-based", "procedure,_shortened": "(§5)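 Inducible PC12 A53T α-synuclein (HA) cells induced with 1 μg/ml doxycycline for 48 h. Doxycycline then removed for 24 h with compound or DMSO. Remaining protein measured by anti-HA immunoblot, densitometry relative to actin.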"}, "PC-12 [25]": {"test_system": "PC-12", "assay": "Induction of autophagy in rat stable inducible PC12 cells expressing A53T alpha-synuclein assessed as A53T alpha-synuclein clearance at 500 uM after 24 hrs by densitometric analysis", "format": "functional, cell-based", "procedure,_shortened": "as §5"}, "SK-N-SH": {"test_system": "SK-N-SH", "assay": "Induction of autophagy in human SK-N-SH cells expressing EGFP-HDQ74 assessed as reduction in EGFP-HDQ74 aggregation at 500 uM after 48 hrs by densitometric analysis", "format": "functional, cell-based"}}, "note": "Active and inactive are the calls of the source. The calls are words filed in the database; no cut-off is given here."}
{"smiles": "Nc1cc(N2CCCCC2)nc(N)[n+]1[O-]", "note": "[MINOXIDIL]", "values": [{"measurement": "Activity", "setting": "Mus musculus", "result": "inactive"}, {"measurement": "Activity", "setting": "SK-N-SH (Homo sapiens) [1]", "result": "Active"}, {"measurement": "Activity", "setting": "SK-N-MC [2]", "result": "Non-toxic"}, {"measurement": "Activity", "setting": "SK-N-MC [3]", "result": "Active"}, {"measurement": "Activity", "setting": "SK-N-SH (Homo sapiens) [4]", "result": "Active"}]}
{"smiles": "C/C=C(/C)C(=O)O[C@H]1C(C)=C2[C@H]([C@@H]1OC(=O)CCCCCCC)[C@@](C)(OC(C)=O)C[C@H](OC(=O)CCC)[C@@]1(O)[C@H]2OC(=O)[C@@]1(C)O", "values": [{"measurement": "Activity", "setting": "COS-7 [5]", "result": "Active"}, {"measurement": "Activity", "setting": "COS-7 [6]", "result": "inactive"}, {"measurement": "Activity", "setting": "COS-7 [7]", "result": "Active"}, {"measurement": "Activity", "setting": "COS-7 [8]", "result": "inactive"}, {"measurement": "Activity", "setting": "PC-12 [9]", "result": "inactive"}, {"measurement": "Activity", "setting": "COS-7 [10]", "result": "Active"}, {"measurement": "Activity", "setting": "PC-12 [11]", "result": "Active"}, {"measurement": "Activity", "setting": "COS-7 [12]", "result": "inactive"}, {"measurement": "Activity", "setting": "COS-7 [13]", "result": "inactive"}, {"measurement": "Activity", "setting": "COS-7 [14]", "result": "Active"}, {"measurement": "Activity", "setting": "COS-7 [15]", "result": "Active"}]}
{"smiles": "CO[C@@H]1[C@@H]2OP(=O)(O)OC[C@H]2O[C@H]1n1c(Sc2ccc(Cl)cc2)nc2c(N)ncnc21", "values": [{"measurement": "Activity", "setting": "COS-7 [16]", "result": "inactive"}, {"measurement": "Activity", "setting": "COS-7 [17]", "result": "inactive"}]}
{"smiles": "O=C(Nc1ncnc2c1ncn2[C@@H]1O[C@@H]2COP(=O)(O)O[C@H]2[C@H]1O)c1ccccc1", "values": [{"measurement": "Activity", "setting": "COS-7 [17]", "result": "Active"}]}
{"smiles": "CCCC(CCC)C(=O)O", "note": "[VALPROIC ACID]", "values": [{"measurement": "Activity", "setting": "Danio rerio [18]", "result": "inactive"}, {"measurement": "Activity", "setting": "Danio rerio [19]", "result": "Active"}, {"measurement": "Activity", "setting": "SK-N-MC [2]", "result": "Non-toxic"}, {"measurement": "Activity", "setting": "SK-N-SH (Homo sapiens) [4]", "result": "Active"}]}
{"smiles": "C1COC(NC(C2CC2)C2CC2)=N1", "values": [{"measurement": "Activity", "setting": "SK-N-MC [20]", "result": "Active"}, {"measurement": "Activity", "setting": "SK-N-MC [21]", "result": "Active"}, {"measurement": "Activity", "setting": "PC-12 [22]", "result": "Dose-dependent effect"}, {"measurement": "Activity", "setting": "PC-12 [23]", "result": "Active"}, {"measurement": "Activity", "setting": "PC-12 [24]", "result": "Active"}]}
{"smiles": "CN(C)C(=O)C(CCN1CCC(O)(c2ccc(Cl)cc2)CC1)(c1ccccc1)c1ccccc1", "note": "[LOPERAMIDE]", "values": [{"measurement": "Activity", "setting": "SK-N-MC [2]", "result": "Non-toxic"}, {"measurement": "Activity", "setting": "SK-N-SH (Homo sapiens) [4]", "result": "Active"}]}
{"smiles": "Clc1cccc(Cl)c1N=C1NCCN1", "note": "[CLONIDINE]", "values": [{"measurement": "Activity", "setting": "SK-N-MC [2]", "result": "Non-toxic"}]}
{"smiles": "C=C[C@@]1(C)CC(=O)[C@]2(O)[C@@]3(C)[C@@H](O)CCC(C)(C)[C@@H]3[C@H](O)[C@H](OC(C)=O)[C@@]2(C)O1", "values": [{"measurement": "Activity", "setting": "PC-12 [25]", "result": "inactive"}, {"measurement": "Activity", "setting": "SK-N-SH", "result": "inactive"}]}
